Consider six compounds from ChEMBL document CHEMBL3526120, “Plasma stability-dependent circulation of acyl glucuronide metabolites in humans: how circulating metabolite profiles of muraglitazar and peliglitazar can lead to misleading risk assessment” (Drug Metab Dispos, 2011).

For data set [1], the system named is Homo sapiens. The data set is described as follows: Drug metabolism in human plasma assessed as peliglitazar-1-O-beta-acyl glucuronide formation at 10 mg, po administered as single dose measured after 1 to 24 hrs by HPLC analysis. It counts as ADME, organism-based. The note with it: in vivo. The gist of the method:
(§1)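 Healthy male volunteers received a single oral [14C] dose (approximately 100 μCi) in PEG-400 after fasting. K2EDTA blood drawn at 1, 4, 12 and 24 h. Plasma acidified to 5% acetic acid, stored at -20°C, pooled across subjects and extracted three times with methanol/acetonitrile (1:3). Radio-HPLC used fraction collection and counting; protein pellets were counted after NaOH digestion.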

Data set [2] concerns Homo sapiens. As to the kind of experiment: Drug metabolism in human plasma assessed as acyl isomer formation at 10 mg, po administered as single dose by HPLC analysis. It counts as ADME, organism-based. The note with it: in vivo. Put shortly:
as §1

Data set [3] deals with Liver microsome. The data set is described as follows: Drug metabolism in human liver microsomes assessed as glucuronidation rate per mg of protein at 10 uM after 15 mins by LC-MS/HPLC analysis in presence of 2 mM UDPGA. In kind it is ADME. To be noted: 0.25 h. The gist of the method: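 Human liver microsomes (1 mg/mL protein) with substrate 10 μM final, UDPGA 2 mM, MgCl2 10 mM, Tris 100 mM pH 7.4. Started with substrate at 37°C, stopped after 15 min with one volume acetonitrile, centrifuged. Supernatant analysed by LC/MS; fraction from the 278 nm UV trace as metabolite/(metabolite + parent).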

A further data set concerns Hepatocyte. The data set is described as follows: Drug metabolism in human hepatocytes assessed as glucuronidation rate per 10^6 cells at 5 uM after 1 hr by LC-MS/HPLC analysis in Krebs-Henseleit buffer.
In data set [4] the test system is Homo sapiens. The data set is described as follows: Drug metabolism in human plasma assessed as muraglitazar-1-O-beta-acyl glucuronide formation at 20 mg, po administered as single dose after 1 hr by HPLC analysis. It counts as ADME, organism-based. To be noted: in vivo. The gist of the method:
as §1

The subject of data set [5] is Homo sapiens. As to the kind of experiment: Drug metabolism in human plasma assessed as muraglitazar-1-O-beta-acyl glucuronide formation at 20 mg, po administered as single dose measured after 4 to 24 hrs by HPLC analysis. To be noted: in vivo. It counts as ADME, organism-based. Put shortly:
as §1

The test system of data set [6] is Homo sapiens. As to the kind of experiment: Drug metabolism in human plasma assessed as acyl isomer formation at 20 mg, po administered as single dose by HPLC analysis. The note with it: in vivo. It counts as ADME, organism-based. The gist of the method: as §1
Data set [7] in a line: Drug excretion in human urine treated with [14C]muraglitazar at 20 mg, po measured during 0 to 168 hrs. To be noted: in vivo. It counts as ADME, organism-based.
Data set [8] in a line: Drug excretion in human bile treated with [14C]muraglitazar at 20 mg, po measured during 3 to 8 hrs. In kind it is ADME, organism-based. The note with it: in vivo.
Data set [9] in a line: Chemical stability of compound assessed as aglycon formation rate in 50 mM phosphate buffer at pH 7.4 by HPLC analysis. It counts as physicochemical. The gist of the method:
(§2)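 Synthetic 1-O-β-acyl glucuronide at 50 μg/mL, incubated at 37°C and pH 7.4. […] used 50 mM sodium phosphate buffer; […] used human plasma buffered with 50 mM phosphate. Samples were taken at 0.25–48 h (3 tubes per time point), frozen at -80 °C and run on HPLC system III. Aglycon formation rate is the mean of rates within the linear range (<3 hr).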

In another data set the test system is Plasma. The data set is described as follows: Stability in human plasma assessed as aglycon formation rate by HPLC analysis in presence of 50 mM phosphate. It counts as ADME, cell-free. Put shortly: as §2
Data set [10] concerns Liver microsome. As to the kind of experiment: Drug metabolism in human liver microsomes assessed as glucuronide oxidation rate per mg of protein in presence of NADPH. In kind it is ADME. Put shortly: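 Acyl glucuronide (20 μM) was incubated for 15 min with human liver microsomes (2 mg/mL protein) in 50 mM sodium phosphate, with and without 1 mM NADPH. Products were separated on HPLC system II, quantified by UV at 278 nm and identified by LC/MS.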
On the technique in general: Liver microsomes are a subcellular fraction often used to study metabolism.

For data set [11], the system named is Homo sapiens. The data set is described as follows: Drug level in human plasma assessed as compound formation treated with [14C]muraglitazar at 20 mg, po administered as single dose measured after 1 hr by HPLC analysis. In kind it is ADME, organism-based. To be noted: in vivo. The gist of the method: (§3)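 Healthy males aged 18–45 (four subjects) fasted at least 8 h, then took a single oral PEG-400 solution (~100 μCi) of [14C]muraglitazar 20 mg or [14C]peliglitazar 10 mg. K2EDTA plasma was taken at 1, 4, 12 and 24 h, acidified to 5% acetic acid and stored at -20 °C. Plasma was pooled across subjects, extracted three times with methanol/acetonitrile (1:3), and fractions from HPLC system II were radiocounted. Concentration came from relative radioactivity distribution, total radioactivity and specific activity.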

Data set [12] in a line: Drug excretion in human urine treated with [14C][…] at […], po measured during 0 to 168 hrs. The note with it: in vivo. In kind it is ADME, organism-based.
Data set [13] can be described thus: Drug excretion in human bile treated with [14C][…] at […], po measured during 3 to 8 hrs. In kind it is ADME, organism-based. The note with it: in vivo.
Data set [14] relates to Homo sapiens. As to the kind of experiment: Drug level in human plasma assessed as compound formation treated with [14C]peliglitazar at 10 mg, po administered as single dose measured after 1 to 24 hrs by HPLC analysis. In kind it is ADME, organism-based. The note with it: in vivo. The gist of the method: as §3
Data set [15] can be described thus: Drug excretion in human urine at 20 mg, po measured during 0 to 168 hrs. It counts as ADME, organism-based. To be noted: read-out: Drug excretion.
Data set [16] is described as follows: Drug excretion in human bile at 20 mg, po measured during 3 to 8 hrs. It counts as ADME, organism-based. The note with it: read-out: Drug excretion.

Turning to `COc1ccc(OC(=O)N(CC(=O)O)[14C@@H](C)c2ccc(O[14CH2]Cc3nc(-c4ccccc4)oc3C)cc2)cc1`, the Drug metabolism entry in the data set on Homo sapiens [1] is reported as “metabolite_detected”; in the data set on Homo sapiens [2] it was “metabolite_not_detected”; with Liver microsome [3], 32 pmol/min; in the data set on Hepatocyte, 49 pmol/min.

`COc1ccc(OC(=O)N(CC(=O)O)C[14c]2[14cH][14cH][14c](OCCc3nc(-c4ccccc4)oc3C)[14cH][14cH]2)cc1`: the Drug metabolism entry with Homo sapiens [4] is given as “metabolite_detected”; in the data set on Homo sapiens [5], “metabolite_not_detected”; with Homo sapiens [6], “metabolite_not_detected”; with Liver microsome [3] it was 33 pmol/min; in the data set with Hepatocyte, 60 pmol/min.

Consider `COc1ccc(OC(=O)N(CC(=O)O[C@@H]2O[C@H](C(=O)O)[C@@H](O)[C@H](O)[C@H]2O)Cc2ccc(OCCc3nc(-c4ccccc4)oc3C)cc2)cc1`, for which the Drug excretion in [7] is on record as 0.81%; in [8], 15%. In addition, the Drug metabolism in data set [9] was 3.5 ug/ml.hr; with Plasma it was 16.7 ug/ml.hr; with Liver microsome [10] it was 22 pmol/min; in the data set on Homo sapiens [11] it was “metabolite_detected”.

For the compound `COc1ccc(OC(=O)N(CC(=O)O[C@@H]2O[C@H](C(=O)O)[C@@H](O)[C@H](O)[C@H]2O)[C@@H](C)c2ccc(OCCc3nc(-c4ccccc4)oc3C)cc2)cc1`, the Drug excretion in data set [12] came out at 0.24%; in [13], 16%. The Drug metabolism in data set [9] is 0.5 ug/ml.hr; in the data set with Plasma, 5.9 ug/ml.hr; in the data set on Liver microsome [10], 24 pmol/min; in the data set on Homo sapiens [14], “metabolite_detected”.

Regarding `COc1ccc(OC(=O)N(CC(=O)O)Cc2ccc(OCCc3nc(-c4ccccc4)oc3C)cc2)cc1` [MURAGLITAZAR], the dose excreted in data set [15] was 2.13%; in [16], 39.9%.

As to `COc1ccc(OC(=O)N(CC(=O)O)[C@@H](C)c2ccc(OCCc3nc(-c4ccccc4)oc3C)cc2)cc1` [PELIGLITAZAR], the dose excreted in data set [15] is 1.24%; in data set [16], 24.4%.
